Where “and” joins values, the source holds several entries; their conditions need not be identical. Identical values can stand only once.
Tests used:
[1] = tested on: lymphocyte count; conditions: associated with decreasing lymph node size; cited from earlier work
[2] = tested on: patients with relapsed lymphoma or CLL; assay: Toxicity of cycle 1 UCN-01 alone; format: in vivo, human
[3] = tested on: Neoplastic B cells; assay: In vivo apoptosis by annexin V-FITC flow cytometry of peripheral blood; parameters: species or system human; conditions: for Peak value of apoptosis (annexin V-positive cells): CLL patient; for apoptotic B cells positive for CD19 and annexin V: time point not stated
Outline: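 Peripheral blood was stained within 12 h of collection. Erythrocytes were lysed (150 mM NH4Cl, 10 mM KHCO3, 0.1 mM EDTA; 10 min, room temperature), spun 500 × g for 15 min and washed twice in PBS/0.1% NaN3. Cells were co-stained 30 min with annexin V-FITC plus tumour-marker antibodies (CD19, CD5 for CLL). Four-colour flow, ≥5000 lymphocytes per tube. Controls were thawed lymphocytes (positive) and fresh whole blood (negative).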

[4] = tested on: patients with refractory solid tumors; conditions: 24 patients; cited from earlier work
[5] = tested on: absolute lymphocyte count (ALC); assay: Absolute lymphocyte count after UCN-01; format: in vivo, human
[6] = Plasma UCN-01 pharmacokinetics; format: in vivo, human
[7] = tested on: patients with refractory neoplasms; conditions: cited from earlier work
[8] = cycle 1 UCN-01 alone, n (%) of 18 patients
[9] = human, plasma, iv, 45 mg/m^2/day
[10] = median, n=15, cycle 1, 72 h IV infusion at 45 mg/m^2/day

CC[C@H](Nc1ncnc2[nH]cnc12)c1nc2cccc(F)c2c(=O)n1-c1ccccc1 [CAL-101]
patients with an increase in lymphocyte count [1]: 60%

CN[C@@H]1C[C@H]2O[C@@](C)([C@@H]1OC)n1c3ccccc3c3c4c(c5c6ccccc6n2c5c31)C(=O)N[C@@H]4O [UCN-01, 7-hydroxystaurosporine]
grade 4 hyperuricemia, patients ([2]; among the three patients with tumor lysis syndrome): three | Single episodes of grade 2 toxicities ([2]; cycle 1 UCN-01 alone): an elevated bicarbonate level, circulation cardiac-other, constipation, an elevated CPK, depression, dyspepsia, pruritus, and taste disturbance | grade 3 toxicities that occurred one time during cycle 1 ([2]; cycle 1 UCN-01 alone): isolated elevated SGPT and one episode of febrile neutropenia | Amylase, grade 2 or 3 toxicity [2, 8]: 2(11%) | Creatinine, grade 2 or 3 toxicity [2, 8]: 4(22%) | Headache, grade 2 or 3 toxicity [2, 8]: 8(44%) | Hemoglobin, grade 2 or 3 toxicity [2, 8]: 6(33%) | Hyperglycemia, grade 2 or 3 toxicity [2, 8]: 12(67%) | Hypermagnesemia, grade 2 or 3 toxicity [2, 8]: 3(16%) | Hypoalbuminemia, grade 2 or 3 toxicity [2, 8]: 2(11%) | Hypocalcemia, grade 2 or 3 toxicity [2, 8]: 6(33%) | Hyponatremia, grade 2 or 3 toxicity [2, 8]: 2(11%) | Hypoxia, grade 2 or 3 toxicity [2, 8]: 6(33%) | Inf w/o neut (infection without neutropenia), grade 2 or 3 toxicity [2, 8]: 2(11%) | Leukopenia, grade 2 or 3 toxicity [2, 8]: 3(16%) | Lymphopenia, grade 2 or 3 toxicity [2, 8]: 5(27%) | Myalgia, grade 2 or 3 toxicity [2, 8]: 2(11%) | Nausea, grade 2 or 3 toxicity [2, 8]: 8(44%) | Neutropenia, grade 2 or 3 toxicity [2, 8]: 4(22%) | Rash/desquamation, grade 2 or 3 toxicity [2, 8]: 2(11%) | SGOT (AST), grade 2 or 3 toxicity [2, 8]: 3(16%) | Stomatitis, grade 2 or 3 toxicity [2, 8]: 3(16%) | Sup/vnt arrh (supraventricular arrhythmia), grade 2 or 3 toxicity [2, 8]: 2(11%) | Trans prbcs (transfused packed red blood cells), grade 2 or 3 toxicity [2, 8]: 3(16%) | Tumor lysis, grade 2 or 3 toxicity [2, 8]: 3(16%) | Vomiting, grade 2 or 3 toxicity [2, 8]: 4(22%) | tumor lysis syndrome (grade 3, CTCAE v2), patients ([2]; in vivo): Three | Hypocalcemia (grade 2), patients ([2]; six patients): 33% | creatinine peak ([2]; tumor lysis patients with renal dysfunction): 2.1 mg/dL | serum blood urea nitrogen [BUN] peak ([2]; two tumor lysis patients with renal dysfunction): 66 mg/dL and 40 mg/dL | Peak value of apoptosis (annexin V-positive cells) ([3]; day 4 of cycle 1): 15% | Peak value of apoptosis (annexin V-positive cells) ([3]; day 28 of cycle 1): 8% | apoptotic B cells positive for CD19 and annexin V ([3]; patient 10, Figure 2 (B), low level): 2.6% | apoptotic B cells positive for CD19 and annexin V ([3]; patient 17, Figure 2 (C), low level): 3.8% | apoptotic B cells positive for CD19 and annexin V ([3]; patient 17, Figure 2 (E), high level): 38.9% | objective responses [4]: no objective responses | toxicities noted [4]: grade 1–2 nausea, vomiting, hyperglycemia, and hypotension | day of peak lymphocytosis ([5]; cycle 1): ≤ 4 days | increase in the absolute lymphocyte count (ALC) ([5]; first three of four patients with CLL, first cycle of UCN-01 alone): 2.0–2.7 fold | patients with lymphocytosis following UCN-01 ([5]; in vivo): 15 of 18 | difference in UCN-01 CLtot between cycle 1 (without FAMP) and cycle 2 (with FAMP) ([6]; five evaluable patients, paired t-test p = 0.27): no intra-individual difference | Vd ([6]; human, plasma, intravenous, 45 mg/m^2/day): 3 to 18 L | AUC(0-inf) [6, 9]: 7260 µg·h/mL | Cmax [6, 9]: 16700 ng/mL | VλZ [6, 10]: 7.4 L | t1/2 (terminal) [6, 10]: 15.02 days | MTD / recommended phase II dose ([7]; 3-day infusion): 42.5 mg/m^2/day | grade 4 hyperglycemia, patients ([7]; 42.5 dose level, complicated by steroids): 1/9 | significant hematopoietic toxicity [7]: None of the patients had significant hematopoietic toxicity | dose level at which DLT (> grade 3) occurred ([7]; nausea/vomiting, hyperglycemia, transient hypoxia): 53 mg/m^2/ day

From PMC6387680 (Leukemia & lymphoma, 2011)
